Compounds with a hit are over-represented: about 2.9% of the library has one in this group of screens.
Kir21 inh: blocks the mouse Kir2.1 inward-rectifier potassium channel; P35561; HEK293-Kir2.1, FluxOR thallium flux fluorescence; active compounds read low; B-score at 10 µM; 310,000 tested, 0.85% active;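 active = fluorescence ratio B-score at or below minus 3 SD of library scores, with starting-brightness B-score within 2 SD, cut at about -4.2 in these data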;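 note: channel flux triggered by added potassium and thallium sulfate stimulus; B-score of peak minus minimum fluorescence over baseline after thallium stimulus; more negative B-score means stronger Kir2.1 block with less thallium influx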
TRPC6 inhibitor: inhibitors of mouse TRPC6 channel. Q61143. HEK293-TRPC6, membrane potential dye, ACh-evoked depolarization; active compounds read low. AID 2553. B-score at 10 µM. 310,000 tested, 1.1% active;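 active = B-score under library mean minus 3 SD, initial fluorescence not abnormally high, positive integrated signal ratio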;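 note: B-score derived from integrated fluorescence ratio over the kinetic read; more negative B-score means stronger inhibition of depolarization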
TRPC4 block: TRPC4 (mouse) channel inhibition; HEK293 TRPC4beta/mu-opioid, DAMGO-evoked Fluo4 calcium flux; active compounds read low; AID 2247; B-score at 10 µM; 300,000 tested, 0.39% active;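 active = B-score over 3 SD under the library average, no early fluorescence shift, positive overall ratio signal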
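Assay system – HEK293 line stably carrying TRPC4beta and mu-opioid receptor · Doses – single dose · Detection – Fluo4 calcium-dye fluorescence, kinetic read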
TRPC4 agonist: opens the mouse TRPC4 cation channel | Q9QUQ5 | HEK293 TRPC4beta/mu-opioid, Fluo4 calcium fluorescence; active compounds read high | B-score at 10 µM | 310,000 tested, 0.49% active | AID 2237;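 active = B-score above 5 SD of library B-scores, and initial fluorescence ratio not above library mean plus 5 SD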;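 note: positive B-score marks a calcium rise read as TRPC4 activation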
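Material: TRPC4beta and mu-opioid receptor HEK293 stable cells | Incubation: 45 min room-temperature Fluo4 loading, 110 s read | Detection: Kinetic Fluo4 calcium fluorescence | Measure: Integrated baseline-normalised fluorescence ratio, converted to per-well B score | Benchmarks: Low control buffer alone, high control maximal DAMGO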
TRPC4 PAM: allosteric potentiators of mouse TRPC4 channel; HEK293 TRPC4beta/mu-opioid, DAMGO EC20, Fluo-4 Ca2+ flux; active compounds read high; B-score at 10 µM; AID 2227; 310,000 tested, 0.42% active;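 active = B-score of calcium response area above 5 SD of library B-scores, with initial fluorescence ratio within 5 SD of library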
TRPC6 act: activators of mouse TRPC6 channel. AID 2550. 310,000 tested, 0.13% active. HEK293-TRPC6 membrane potential dye fluorescence; active compounds read high. B-score at 10 µM. Q61143;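 active = B-score of the integrated fluorescence ratio above library mean plus 3 SD, and starting fluorescence ratio within library mean plus 5 SD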;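 note: higher score means more depolarization so channel activation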
TRPC4 sel inh 2: second selectivity test of TRPC6 inhibitors: effect on mouse TRPC4 | shares compounds with TRPC6 inhibitor | HEK293 TRPC4/MOR, membrane potential dye fluorescence; channel activated by saturating DAMGO dose | inhibition, % at 10 µM | 920 tested, 42% active;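 active = compounds whose fluorescence signal differed from control wells by over 3 SD, either direction, in both duplicate plates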
TRPC4 spec: mouse TRPC4 off-target activity of TRPC6 inhibitors; HEK293 TRPC4/mu-opioid, membrane potential fluorescence; shares compounds with TRPC6 inhibitor; activity change, negative = inhibition, % at 10 µM; 920 tested, 61% active; AID 2777;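 active = rise or fall in signal beyond 3 SD of buffer-only wells in both replicate plates, either sign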;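 note: integrated kinetic ratio of fluorescence range over baseline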
HEK293 MPD ctr 2-1: second counter-screen for TRPC6 inhibitors: parental HEK293 cells. shares compounds with TRPC6 inhibitor. parental HEK293 membrane potential dye fluorescence; maximal acetylcholine challenge after compound addition. signal change vs control, % at 10 µM. 920 tested, 31% active;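 active = membrane potential signal moving either way by over 3 SD of the maximum-effect control, in both duplicate plates, meaning non-specific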
HEK293 MPD ctr-1: parental HEK293 nonspecific activity of TRPC6 inhibitors. parental HEK293 membrane potential dye fluorescence. 920 tested, 60% active. shares compounds with TRPC6 inhibitor. membrane potential signal change, % at 10 µM;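 active = membrane potential signal shifting up or down by more than 3 SD of buffer-only wells, on both duplicate plates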
HEK293 MPD ctr-2: checks TRPC6 modulator effects in parental HEK293 cells. shares compounds with TRPC6 inhibitor. membrane potential dye fluorescence. membrane potential signal change, % at 10 µM. 2,400 tested, 51% active. AID 488924;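 active = membrane potential signal moves up or down beyond 5 SD from buffer-only wells, on both duplicate plates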
HEK293 MPD ctr 2-2: second check of TRPC6 modulator effects in parental HEK293 cells. AID 488926. 2,400 tested, 14% active. membrane potential dye fluorescence; after compound, maximal acetylcholine stimulation. shares compounds with TRPC6 inhibitor. inhibition, % at 10 µM;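 active = membrane potential signal drops by more than 5 SD from the mean control signal, in both duplicate plates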
TRPC4 ctr mod: selectivity of TRPC6 modulators against mouse TRPC4. shares compounds with TRPC6 inhibitor. HEK293 TRPC4/mu-opioid, membrane potential fluorescence. percent change from control (negative = decrease, positive = increase), % at 10 µM. 2,400 tested, 69% active;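 active = membrane potential signal moved up or down beyond 5 SD of buffer control wells, in both duplicate plates, actives on both sides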
TRPC4/MOR inh 2: second selectivity test of TRPC6 modulators against mouse TRPC4 | shares compounds with TRPC6 inhibitor | HEK293 TRPC4/mu-opioid, membrane potential dye fluorescence; stimulated with maximal-effect DAMGO | 2,400 tested, 55% active | inhibition, % at 10 µM;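 active = drop in membrane potential signal beyond 5 SD of the control wells in both duplicate plates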;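 note: TRPC4 counter screen for TRPC6 hits run under conditions tuned for TRPC6 not TRPC4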
TRPC6 inh conf: confirmation of mouse TRPC6 inhibitors; shares compounds with TRPC6 inhibitor; HEK293-TRPC6, membrane potential dye, ACh-evoked depolarization; inhibition, % at 10 µM; 3,300 tested, 43% active; AID 488960;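 active = fluorescence ratio falls more than 5 SD below the full-stimulation control mean, in both duplicate runs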;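 note: integrated fluorescence ratio of peak minus minimum over baseline after agonist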
TRPC6 act confirm: confirmation of mouse TRPC6 activators. shares compounds with TRPC6 inhibitor. HEK293-TRPC6 membrane potential dye fluorescence, FDSS. activation, % at 10 µM. 2,800 tested, 11% active. AID 488961;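 active = ratio signal rise beyond 5 SD above unstimulated control wells' mean, seen in both duplicate runs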
Of the large screens only hits and unclear results are named; the others gave an inactive call (follow-up assays come after a bar, where shown).

O=c1c2ccccc2sc2ccc(NCCCN3CCOCC3)cc12	TRPC6 act 34.1 | HEK293 MPD ctr-2 939.5% | HEK293 MPD ctr 2-2 inactive | TRPC4 ctr mod 190.5% | TRPC4/MOR inh 2 79.5% | TRPC6 act confirm 365.0%
Brc1ccc(CNc2nc3ccccc3n2CCN2CCCCC2)cc1	TRPC6 inhibitor -5.2 | HEK293 MPD ctr-2 inactive | HEK293 MPD ctr 2-2 inactive | TRPC4 ctr mod 15% | TRPC4/MOR inh 2 89% | TRPC6 inh conf 38% | TRPC6 act confirm inactive
CC1CCC(NC(=O)c2ccc(NC(=O)c3ccc(=O)[nH]c3)cc2)CC1 (stereo unspecified)	none
COCCCn1c(=N)c(C(=O)NC2CCCCC2)cc2c(=O)n3ccccc3nc21	TRPC6 inhibitor -6.1 | HEK293 MPD ctr-2 inactive | HEK293 MPD ctr 2-2 inactive | TRPC4 ctr mod inactive | TRPC4/MOR inh 2 49% | TRPC6 inh conf 64% | TRPC6 act confirm inactive
COc1ccc(OC)c2c(N3CCN(C)CC3)cc(C(F)(F)F)nc12	none
Cc1cc(C)cc(OCc2nnc(N)s2)c1	none
N#Cc1cccnc1Oc1ccccc1	none
Cc1ccc(NC(=O)COc2ccc(Br)cn2)cc1	none
Cc1ccsc1C(=O)C1CCCN(Cc2cccn2-c2ccc(Cl)cn2)C1 (stereo unspecified)	Kir21 inh -4.59, TRPC6 inhibitor -5.95 | HEK293 MPD ctr-2 inactive | HEK293 MPD ctr 2-2 inactive | TRPC4 ctr mod inactive | TRPC4/MOR inh 2 89.5% | TRPC6 inh conf 53.5%
COc1ccc(-n2cc(CN3CCC(OC)CC3)c(-c3cccc(F)c3)n2)cc1	none
CNc1nc(NCc2ccccc2)c2ccccc2n1	Kir21 inh -5.4, TRPC6 inhibitor -5.27, TRPC4 block -6 | HEK293 MPD ctr-2 -110.5% | HEK293 MPD ctr 2-2 inactive | TRPC4 ctr mod -26.0% | TRPC4/MOR inh 2 78.5% | TRPC6 inh conf 53.5% | TRPC6 act confirm inactive
Nc1nc(NCCCN2CCOCC2)nc(Nc2cccc(Cl)c2)c1[N+](=O)[O-]	TRPC6 inhibitor -5.56 | HEK293 MPD ctr-2 inactive | HEK293 MPD ctr 2-2 inactive | TRPC4 ctr mod -18.5% | TRPC4/MOR inh 2 85.5% | TRPC6 inh conf 51.5% | TRPC6 act confirm inactive
O=C(COC(=O)C1=COCCO1)Nc1ccc(OC(F)F)cc1	none
